Screening results (PubChem)
Rows were chosen to be rich in hits. Some 2.4% of all compounds tested hit in one or more screens of this group.
rRNA inh HTS: inhibitors of bacterial rRNA selective over humanized ribosomes. E. coli WT GFP vs humanized-ribosome RFP mutants, fluorescence, 24 h; hits give low values; DMSO median 0, no signal -100. 350,000 tested, 1.6% active. GFP signal change (wild-type ribosome), % (test concentration not listed). AID 720706;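 active = significant combined selectivity score with lowered wild-type GFP, culture density cut under 30%, mutant RFP and density less affected; inactive = any of these conditions unmet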
LGR2 antag: blocks bursicon-induced cAMP signaling via Drosophila LGR2. HEK293 LGR2, CRE-luciferase, bursicon-stimulated, 4 h. inhibition, % at 9.99 µM. 380,000 tested, 0.35% active;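 active = drop in luminescence signal, shown as inhibition above about 50% in the replicate tests, limit read from the data, passing the limit was not always enough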;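 note: agonist challenge used bursicon conditioned medium at about half maximal strength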
EWS-Fli block: EWS/Fli transcriptional activity inhibition | inhibition, % at 12.6 µM | A673 NR0B1-luciferase reporter, viability-normalised | AID 651661 | 350,000 tested, 0.67% active;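 active = mean inhibition of at least 50% after viability correction, with every replicate also passing that limit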;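 note: firefly luciferase signal divided by Alamar Blue viability fluorescence both relative to DMSO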
E-selectin induc: induces E-selectin expression in human endothelial cells; HUVEC E-selectin immunofluorescence imaging; normalized: neutral wells 0, TNF-alpha wells 100; activation, % at 7.58 µM; 260,000 tested, 0.37% active; AID 686992;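 active = mean E-selectin-positive cell signal at least 10% of the positive control, reached in at least 60% of replicates, without over 20% cell loss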
Target sequence (P16581 whole entry, looked up): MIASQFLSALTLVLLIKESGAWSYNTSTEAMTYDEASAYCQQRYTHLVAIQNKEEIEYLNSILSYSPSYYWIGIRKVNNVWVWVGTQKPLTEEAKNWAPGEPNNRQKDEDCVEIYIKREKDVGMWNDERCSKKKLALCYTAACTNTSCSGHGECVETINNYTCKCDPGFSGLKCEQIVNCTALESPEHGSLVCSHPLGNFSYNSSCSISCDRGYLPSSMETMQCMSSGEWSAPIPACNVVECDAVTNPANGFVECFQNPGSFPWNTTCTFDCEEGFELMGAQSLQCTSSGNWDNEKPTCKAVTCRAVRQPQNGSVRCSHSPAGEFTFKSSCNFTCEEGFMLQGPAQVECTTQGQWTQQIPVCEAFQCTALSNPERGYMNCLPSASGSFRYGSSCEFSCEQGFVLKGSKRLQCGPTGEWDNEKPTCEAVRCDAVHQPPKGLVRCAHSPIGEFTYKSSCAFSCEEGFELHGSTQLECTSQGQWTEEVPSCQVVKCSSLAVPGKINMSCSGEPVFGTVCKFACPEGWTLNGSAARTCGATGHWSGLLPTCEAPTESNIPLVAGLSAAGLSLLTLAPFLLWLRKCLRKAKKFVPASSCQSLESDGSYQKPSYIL
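assay system = HUVEC, human umbilical vein endothelial cells | input = 3,000 HUVEC seeded per well | medium = EGM-2 growth medium on 0.1% gelatin-coated wells | dosing = one compound dose added by pin transfer | signal = immunofluorescence imaging | read-out basis = % PE-positive cells | control set = TNF-alpha, DMSO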
Of the large screens only hits and unclear results are named; the others gave an inactive call.

C[C@@H]1CN([C@H](C)CO)C(=O)Cc2cc(NS(=O)(=O)c3ccc(F)cc3)ccc2O[C@H]1CN(C)CC1CCCCC1	none
CCCNC(=O)N1CC2(CCN(C(C)=O)CC2)c2c(n(C)c3cc(OC)ccc23)[C@H]1CO	none
C[C@H]1CCCCO[C@@H](CN(C)C(=O)Nc2ccccc2)[C@@H](C)CN([C@@H](C)CO)C(=O)c2cc(NC(=O)NC3CCCCC3)ccc2O1	LGR2 antag 63 (no result: E-selectin induc)
CNC[C@H]1Oc2ccc(NC(=O)Nc3cccc4ccccc34)cc2CC(=O)N([C@@H](C)CO)C[C@H]1C	none
CCCCCc1cc(=O)oc2c(C(CCN(CC)CC)c3cc(OC)c(OC)c(OC)c3)c(OC)cc(OC)c12 (stereo unspecified)	EWS-Fli block 51 (no result: LGR2 antag)
COC(=O)c1cc(OC)c(OC)cc1NC(=O)C(C)Sc1ccc(C)cc1 (stereo unspecified)	rRNA inh HTS -26 (no result: E-selectin induc)
COc1ccc(C=NNc2ccc([N+](=O)[O-])cc2S(=O)(=O)Nc2ccccc2C(=O)O)cc1OC	rRNA inh HTS -23.2
N/C(=N\OC(=O)c1cccc([N+](=O)[O-])c1)c1ccccn1	none (no result: E-selectin induc)
CC1(C(=O)NCC2CCOCC2)Cc2c(-c3cccc(C(F)(F)F)c3)ccnc2O1 (stereo unspecified)	EWS-Fli block 52 (no result: E-selectin induc)
C[C@@H]1CN([C@H](C)CO)C(=O)c2cc(NS(=O)(=O)c3ccc(Cl)cc3)ccc2O[C@@H](C)CCCCO[C@@H]1CN(C)CC1CCCCC1	EWS-Fli block 61
C[C@H]1CN([C@@H](C)CO)C(=O)Cc2cc(NS(=O)(=O)c3ccc(F)cc3)ccc2O[C@@H]1CN(C)C(=O)NC1CCCCC1	none
COc1ccc(C2C(C(=O)Nc3cc(OC)c(OC)c(OC)c3)c3ccccc3C(=O)N2C)cc1 (stereo unspecified)	EWS-Fli block 60
COCc1cn(CC[C@H]2CC[C@H](NC(=O)Nc3ccc(C(F)(F)F)cc3)[C@@H](CO)O2)nn1	none (no result: EWS-Fli block)
C[C@@H]1CN([C@@H](C)CO)C(=O)c2cccc(NS(C)(=O)=O)c2O[C@H]1CN(C)Cc1ccc(C(F)(F)F)cc1	none
COc1cc(-c2cc(NC=O)c3ncc(-c4ccccc4)n3c2)cc(OC)c1OC	none
O=C(NC12CC3CC(CC(C3)C1)C2)N1CCN(c2ccccn2)CC1	none (no result: E-selectin induc)
C[C@H]1CN([C@@H](C)CO)C(=O)Cc2cc(NC(=O)Nc3ccccc3)ccc2O[C@@H]1CN(C)Cc1ccncc1	none
CCCNC(=O)N1CC2(C1)[C@@H](c1ccccc1)[C@H](CO)N2C(=O)C1CCC1	none
C[C@H]1CN([C@@H](C)CO)C(=O)CCCn2cc(nn2)CO[C@@H]1CN(C)Cc1ccc(C(F)(F)F)cc1	none
N/C(=N\OC(=O)c1ccc(=O)n(Cc2ccccc2)c1)c1ccccn1	none (no result: E-selectin induc)
CC(=O)N1/C(=C/c2ccc(N(C)C)cc2)C(=O)c2ccccc21	LGR2 antag 75
O=C(CN1C(=O)C2CCCCC2C1=O)Nc1cccc(C(F)(F)F)c1 (stereo unspecified)	rRNA inh HTS -15
CCOC(=O)c1ccc(NC(=S)N2CCSC2c2c(F)cc(F)cc2F)cc1 (stereo unspecified)	rRNA inh HTS -28
CC(C)NC(=O)N(C)C[C@H]1Oc2cc(C3=CCCC3)ccc2S(=O)(=O)N([C@@H](C)CO)C[C@@H]1C	none
COCC(=O)Nc1ccc2c(c1)[C@H]1C[C@H](CC(=O)NCc3ccc(Cl)cc3)O[C@H](CO)[C@H]1O2	none
COc1cccc(C(=O)O/N=C(\N)c2ccccn2)c1OC	LGR2 antag 69
Cc1cccc(/C=C/c2onc(C)c2[N+](=O)[O-])n1	LGR2 antag 71
O=C(C[C@@H]1CC[C@H]2[C@@H](COC[C@H](O)CN2Cc2cccc(C(F)(F)F)c2)O1)NCc1ccccc1	none
CCOC(=O)c1c(SCCN2CCCC2)n(-c2ccccc2)c(=S)n(-c2ccccc2)c1=O	EWS-Fli block 61
CCCN(C)C[C@H]1Oc2cc(C3=CCCCC3)ccc2S(=O)(=O)N([C@@H](C)CO)C[C@H]1C	none (no result: rRNA inh HTS)
OC(c1ccccc1)(c1nc(-c2cc3ccccc3o2)cs1)C(F)(F)F (stereo unspecified)	rRNA inh HTS -38
C[C@@H]1CN([C@H](C)CO)C(=O)c2cc(NC(=O)Nc3ccc(C(F)(F)F)cc3)ccc2O[C@@H](C)CCCCO[C@H]1CN(C)Cc1ccc2c(c1)OCO2	EWS-Fli block 76.8
C/C=C/c1cnc2c(c1)C(=O)N([C@@H](C)CO)C[C@H](C)[C@@H](CN(C)S(=O)(=O)c1ccccc1F)O2	none
O=C(NCc1cccnc1)c1ccc(COc2ccc3c(c2)CCC3)o1	rRNA inh HTS -21 (no result: E-selectin induc)
CC(C)(C)[S@@](=O)N1Cc2cc(C(=O)N3CCOCC3)nc(-c3cccc(Br)c3)c2[C@H]1CCO	none
COc1ccc(CCC(=O)NNC(=S)NCc2ccc(F)cc2)cc1	rRNA inh HTS -29
CO[C@@H]1CN(C)C(=O)c2ccc(NC(=O)c3ccccc3)cc2OC[C@H](C)N(CC2CC2)C[C@H]1C	none
O=C(Nc1ccc(Cl)c(Cl)c1)N[C@H]1CC[C@@H](CCn2cc(C3CCCCC3)nn2)O[C@H]1CO	none
CCOc1cc(/C=N/N=C(N)N)ccc1OCc1ccc(Cl)cc1	LGR2 antag 53 (no result: E-selectin induc)
O=C1CCC(=O)N[C@H](c2ccc(F)cc2)C/C=C\C[C@@H](c2ccc(F)cc2)N1	none (no result: LGR2 antag, EWS-Fli block, E-selectin induc)
COc1cccc(S(=O)(=O)Nc2ccc3c(c2)C(=O)N(C)[C@H]2CC[C@H](CC(=O)Nc4cc(F)ccc4F)O[C@@H]2CO3)c1	none (no result: LGR2 antag, EWS-Fli block, E-selectin induc)
C[C@@H]1CCCCO[C@@H](CN(C)Cc2ccc(C(F)(F)F)cc2)[C@H](C)CN([C@H](C)CO)C(=O)c2cc(NC(=O)Nc3ccc4c(c3)OCO4)ccc2O1	none
Cc1cc(C)cc(-n2cccc2/C=C2/C(=N)N3C(=NC2=O)SN=C3S(C)(=O)=O)c1	rRNA inh HTS -28 (no result: E-selectin induc)
CCNC(=S)N/N=C/c1cc(C)ccc1C	none (no result: E-selectin induc)
Cc1cc(Cl)ccc1NC(=S)N1CCN(C(=O)c2ccco2)CC1	rRNA inh HTS -37
CNC(=O)COC(=O)c1c2c(nc3ccccc13)CCC2	none (no result: E-selectin induc)
CN(C)/C=N/c1ncc(C(=O)c2ccc(-c3ccccc3)cc2)s1	rRNA inh HTS -18
O=C(COC(=O)c1ccc(O)cc1O)N=c1sccn1Cc1ccccc1Cl	none (no result: E-selectin induc)
CCOc1ccc(CCNC(=O)CCc2nc3ccccc3[nH]2)cc1OCC	rRNA inh HTS -20
CO[C@H]1CC[C@H]2CCN(C)C(=O)[C@@H](C)[C@@H](OC)CN(C)C(=O)c3cc(C#N)ccc3OC[C@@H]1O2	none
Cc1c(O)ccc(/C(Cc2ccc3ccccc3n2)=N\N)c1O	rRNA inh HTS -25 (no result: E-selectin induc)
C(=N\Nc1nc(Nc2ccccc2)nc(N2CCCCC2)n1)/c1ccco1	rRNA inh HTS -38.2 (no result: E-selectin induc)
O=C(O)C1CCN(c2nc(-c3ccccc3)c3cc(Br)ccc3n2)CC1	E-selectin induc 34
Cc1cccc(/N=C/c2c(O)n(Cc3ccc4c(c3)OCO4)c(=O)c3ccccc23)n1	none (no result: rRNA inh HTS, LGR2 antag)
CSC(=NS(=O)(=O)c1ccccc1)NNC(=O)c1c(-c2c(Cl)cccc2Cl)noc1C	rRNA inh HTS -21
O=[N+]([O-])c1ccc(N/N=C/c2cccc(O)c2O)cc1	rRNA inh HTS -31 (no result: E-selectin induc)
Cc1nc(C)c(-c2ccn(S(=O)(=O)c3ccc(Cl)cc3)n2)o1	rRNA inh HTS -19 (no result: E-selectin induc)
O=C(N[C@H]1CC[C@H](CCNS(=O)(=O)Cc2ccccc2)O[C@H]1CO)c1ccccc1F	none
